# Measured values reported in ChEMBL document CHEMBL5357072, “Structural Modification of Noscapine via Photoredox/Nickel Dual Catalysis for the Discovery of S-Phase Arresting Agents” (ACS Med Chem Lett, 2024).
# pIC50: −log10 of the molar value.
# Key:
# MCF7 = experiment: Antiproliferative activity against human MCF7 cells assessed as inhibition of cell proliferation; format: functional, cell-based
# MOLM-13 [1] = experiment: Induction of apoptosis in human MOLM-13 cells assessed as early apoptotic cells at 10 uM incubated for 48 hrs by Annexin V-FITC/PI staining based flow cytometric analysis (reference value: 4.10%); format: functional
# A549 = experiment: Antiproliferative activity against human A549 cells assessed as cell growth inhibition at 10 uM incubated for 48 hrs by CCK8 assay relative to control; format: functional; details: read-out: GI
# How it was run: (§1)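 Single-concentration screen of six cancer cell lines. Cells were exposed to 10 μM compound and growth was measured by CCK-8 assay. Results are reported as inhibition rate at 10 μM.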
# MOLM-13 [2] = experiment: Cell cycle arrest in human MOLM-13 cells assessed as accumulation of S phase cells at 10 uM incubated for 24 hrs by RNase A/PI staining based flow cytometry analysis (reference value: 50.12%); format: functional
# MOLM-13 [3] = experiment: Induction of apoptosis in human MOLM-13 cells assessed as late apoptotic cells at 10 uM incubated for 48 hrs by Annexin V-FITC/PI staining based flow cytometric analysis (reference value: 3.17%); format: functional
# [4] = Antiproliferative activity against Renal 1983 cells (unknown origin) assessed as inhibition of cell proliferation; format: functional, cell-based; details: Renal 1983 cell
# NB-4 [5] = experiment: Antiproliferative activity against human NB4 cells assessed as inhibition of cell growth incubated for 48 hrs by CCK8 assay; format: functional, cell-based; details: NB-4, 48 h
# How it was run: (§2)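 CCK-8 growth-inhibition assay in the malignant haematological lines MOLM-13, NB4 and Jeko-1 and in normal PBMC. Cells were treated across a range of doses and IC50 taken as the half-maximal growth-inhibitory concentration. Data are mean ± SD of triplicate samples, and experiments were repeated at least three times.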
# JeKo-1 [6] = experiment: Antiproliferative activity against human JeKo-1 cells assessed as inhibition of cell growth incubated for 48 hrs by CCK8 assay; format: functional, cell-based; details: JeKo-1, 48 h; how it was run: as §2
# MOLM-13 [7] = experiment: Antiproliferative activity against human MOLM-13 cells assessed as cell growth inhibition at 10 uM incubated for 48 hrs by CCK8 assay relative to control; format: functional; details: read-out: GI; how it was run: as §1
# U-251 = experiment: Antiproliferative activity against human U-251 cells assessed as cell growth inhibition at 10 uM incubated for 48 hrs by CCK8 assay relative to control; format: functional; details: read-out: GI; how it was run: as §1
# NB-4 [8] = experiment: Antiproliferative activity against human NB4 cells assessed as cell growth inhibition at 10 uM incubated for 48 hrs by CCK8 assay relative to control; format: functional; details: read-out: GI; how it was run: as §1
# MOLM-13 [9] = experiment: Induction of apoptosis in human MOLM-13 cells assessed as viable cells at 10 uM incubated for 48 hrs by Annexin V-FITC/PI staining based flow cytometric analysis (reference value: 92.24%); format: functional; details: read-out: Activity
# JeKo-1 [10] = experiment: Antiproliferative activity against human JeKo-1 cells assessed as cell growth inhibition at 10 uM incubated for 48 hrs by CCK8 assay relative to control; format: functional; details: read-out: GI; how it was run: as §1
# MOLM-13 [11] = experiment: Cell cycle arrest in human MOLM-13 cells assessed as accumulation of G0/G1 phase cells at 10 uM incubated for 24 hrs by RNase A/PI staining based flow cytometry analysis (reference value: 38.14%); format: functional
# MOLM-13 [12] = experiment: Cell cycle arrest in human MOLM-13 cells assessed as accumulation of G2/M phase cells at 10 uM incubated for 24 hrs by RNase A/PI staining based flow cytometry analysis (reference value: 11.74%); format: functional
# MOLM-13 [13] = experiment: Induction of apoptosis in human MOLM-13 cells assessed as necrotic cells at 10 uM incubated for 48 hrs by Annexin V-FITC/PI staining based flow cytometric analysis (reference value: 0.48%); format: functional
# MOLM-13 [14] = experiment: Antiproliferative activity against human MOLM-13 cells assessed as inhibition of cell growth incubated for 48 hrs by CCK8 assay; format: functional, cell-based; details: MOLM-13, 48 h; how it was run: as §2
# HeLa [15] = experiment: Antiproliferative activity against human HeLa cells assessed as inhibition of cell proliferation; format: functional, cell-based
# HeLa [16] = experiment: Antiproliferative activity against human HeLa cells assessed as cell growth inhibition at 10 uM incubated for 48 hrs by CCK8 assay relative to control; format: functional; details: read-out: GI; how it was run: as §1
structure (smiles),measurement,setting,value
COc1ccc2c(c1OC)C(=O)O[C@@H]2[C@H]1c2c(cc3c(c2OC)OCO3)CCN1C [NOSCAPINE],pIC50,MCF7,4.38
same,Activity,MOLM-13 [1],6.9%
same,inhibition of growth at 10 µM,A549,< 5%
same,Activity,MOLM-13 [2],60.54%
same,Activity,MOLM-13 [3],8.44%
same,pIC50,[4],4.41
same,pIC50,NB-4 [5],< 4.70
same,pIC50,JeKo-1 [6],< 4.70
same,inhibition of growth at 10 µM,MOLM-13 [7],19%
same,inhibition of growth at 10 µM,U-251,< 5%
same,inhibition of growth at 10 µM,NB-4 [8],26.7%
same,viability at 10 µM,MOLM-13 [9],83%
same,inhibition of growth at 10 µM,JeKo-1 [10],< 5%
same,Activity,MOLM-13 [11],25.66%
same,Activity,MOLM-13 [12],13.8%
same,Activity,MOLM-13 [13],1.71%
same,pIC50,MOLM-13 [14],< 4.70
same,pIC50,HeLa [15],4.60
same,inhibition of growth at 10 µM,HeLa [16],< 5%
